Values joined by “and” are separate entries in the source; they are usually repeats but may differ in a detail not shown here. Identical values can stand only once. Like-named read-outs stand apart in the source and are kept apart here.
What was measured:
[1] = test system: TrpM2; conditions: cytosolic, ref Perraud et al., 2001, Sano et al.; cited from earlier work
[2] = test system: Ca^2+- and ATP-sensitive nonselective cation channels (CA-NSCs); experiment: Excised inside-out patch recording of CA-NSC channel gating; assay type: biochemical, rat; conditions: for Inhibition of Po / effect on gating (in words): cytosolic exposure, Fig. 3 A; for Prevention of inhibition by concomitantly added ATP (in words): Fig. 3 B, 100 μM ATP for PI(4,5)P2
[3] = test system: CA-NSC channels present in astrocytes; conditions: ref Chen et al., 2003; cited from earlier work
[4] = test system: Ca^2+- and ATP-sensitive nonselective cation channels (CA-NSCs); experiment: Ensemble fitting of kinetic binding models to the dose response curves; assay type: biochemical, rat; conditions: noncompetitive model with allosteric destabilization, one subunit
Summary of the method: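 Custom software ensemble-fits the two-ligand extensions of a reversible-binding scheme to 18 normalized dose response curves (Po, opening and closing rates) from inside-out patches. Error function is summed squared differences between predicted and measured values. Open-state Kds are constrained by microscopic reversibility. Unliganded opening rate is fixed at its average (−40 mV, 1 mM cytosolic Ca2+).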

[5] = test system: TrpM4b; conditions: ref Nilius et al., 2004, cited from earlier work
[6] = test system: Ca^2+- and ATP-sensitive nonselective cation channels (CA-NSCs); assay type: biochemical, rat; conditions: for Effect on the i([DV]) dose response curve (in words): 1 mM nucleotide
Summary of the method: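 Inside-out patches from rat brain capillary endothelial cells, cultured 5–6 d, at 25°C. Pipette: 140 mM NaCl, 30 μM benzamil, pH 7.4. Bath: 140 mM KCl or NMDG-Cl, pH 7.1, plus 1 mM CaCl2. i(V) is recorded ± 70 μM DV. KCl data get linear fits; NMDG data get GHK fits with asymptotic negative-potential slope. Currents at −40 mV ± 1 mM nucleotide are normalized to in-patch control and Hill-fitted.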

[7] = test system: Ca^2+- and ATP-sensitive nonselective cation channels (CA-NSCs); conditions: read-out: [Ca2+]i required for half-maximal activation; freshly excised channels; ref Csanády and Adam-Vizi, 2003; cited from earlier work
[8] = Decay of decavanadate in bath solution measured by photometry; assay type: physicochemical; conditions: pH = 7.1, T = 25°C
Summary of the method: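 DV stock is 50 mM Na3VO4 brought to pH 2.0, kept at +4°C, used within 24 h and diluted into bath under 90 min before use. Spectra of 1 mM Na3VO4 in bath (pH 7.1, 25°C) are taken 0–8 h after preparation against a boiled same-composition blank. DV is tracked as peak absorbance at ~390 nm, and the decay is single-exponential fitted.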

[9] = read-out: K1/2 for inhibition of opening rate, 1 mM Ca2+ i, Vm −40 mV, no DV, Hill fit, deactivated channels
[10] = 70 μM DV, NaCl pipette, KCl bath

Nc1ncnc2c1ncn2[C@@H]1O[C@H](COP(=O)(O)OP(=O)(O)OC[C@H]2OC(O)[C@H](O)[C@@H]2O)[C@@H](O)[C@H]1O (stereo partly drawn) [ADP-ribose]
Effect on TrpM2 (in words) [1]: activated | Inhibition of Po / effect on gating (in words) ([2]; 1 mM Ca2+ i, −40 mV): inhibited to a variable extent

Nc1ncnc2c1ncn2[C@@H]1O[C@H](COP(=O)(O)OP(=O)(O)O)[C@@H](O)[C@H]1O [ADP]
Nucleotide sensitivity of astrocyte CA-NSC channels (in words) [3]: insensitive | Predicted decrease in nucleotide affinity brought upon by DV binding [4]: ~10^5 fold | IC50 [2, 9]: 4.3 ± 0.5 µM | Increase of K1/2 for inhibition of Po caused by DV ([2]; ~1.6 μM DV vs no DV): ~20 × | Inhibition of TrpM4b (in words) [5]: the most potent inhibitor | Effect on the i([DV]) dose response curve (in words) [6]: not altered

Nc1ncnc2c1ncn2[C@@H]1O[C@H](COP(=O)(O)OP(=O)(O)NP(=O)(O)O)[C@@H](O)[C@H]1O [AMPPNP]
Inhibition of Po / effect on gating (in words) ([2]; 1 mM Ca2+ i, −40 mV): effectively inhibited

Nc1ncnc2c1ncn2[C@@H]1O[C@H](COP(=O)(O)O)[C@@H](O)[C@H]1O [AMP]
Nucleotide sensitivity of astrocyte CA-NSC channels (in words) [3]: insensitive | Predicted decrease in nucleotide affinity brought upon by DV binding [4]: ~10^3 fold | Po ([2]; 1 mM AMP in the presence of ~8 μM DV): ~0.25 | IC50 [2, 9]: 1.1 ± 0.2 µM | Increase of K1/2 for inhibition of Po caused by DV ([2]; ~8 μM DV vs no DV): ~90 × | Effect on the i([DV]) dose response curve (in words) [6]: not altered

Nc1ncnc2c1ncn2[C@@H]1O[C@H](COP(=O)(O)OP(=O)(O)OP(=O)(O)O)[C@@H](O)[C@H]1O [ATP]
Nucleotide sensitivity of astrocyte CA-NSC channels (in words) [3]: inhibited | Predicted decrease in nucleotide affinity brought upon by DV binding [4]: ~200 fold | Increase of K1/2 for inhibition of Po ([2]; 10 mM vs 1 mM Ca2+ i): ~3 fold | Opening rate (normalized) ([2]; (b) 10 μM total ATP, 1 mM free Ca2+, 2 mM free Mg2+): 0.62 ± 0.12 (n = 3) | Opening rate (normalized) ([2]; (c) 10 μM total ATP, 10 mM free Ca2+, 2.01 mM free Mg2+): 0.61 ± 0.10 (n = 4) | Opening rate (normalized) ([2]; (d) 100 μM total ATP, 1 mM free Ca2+, 0.184 mM free Mg2+): 0.094 ± 0.043 (n = 6) | Opening rate (normalized) ([2]; (e) 100 μM total ATP, 1 mM free Ca2+, 2.03 mM free Mg2+): 0.10 ± 0.03 (n = 14) | Opening rate (normalized) ([2]; (f) 100 μM total ATP, 1 mM free Ca2+, 9.91 mM free Mg2+): 0.16 ± 0.06 (n = 6) | IC50 ([2]; read-out: K1/2 for inhibition of Po, 1 mM Ca2+ i, −80 mV): 7.3 ± 1 µM | IC50 ([2]; read-out: K1/2 for inhibition of Po, 10 mM Ca2+ i, −40 mV): 52 ± 6 µM | IC50 ([2]; read-out: K1/2 for inhibition of Po, freshly excised (~10 s) channels in 100 μM Ca2+, −40 mV, tentative analysis): 34 ± 3 µM | IC50 [2, 9]: 11 ± 2 µM | IC50 ([2]; read-out: K1/2 for inhibition of opening rate, 1 mM Ca2+ i, −80 mV): 8.4 ± 2 µM | IC50 ([2]; read-out: K1/2 for inhibition of opening rate, 10 mM Ca2+ i, −40 mV): 14 ± 5 µM | IC50 ([2]; read-out: K1/2 for inhibition of opening rate, freshly excised (~10 s) channels in 100 μM Ca2+, −40 mV, tentative analysis): 15 ± 2 µM | Increase of K1/2 for inhibition of Po caused by DV ([2]; ~1.6 μM DV vs no DV): ~40 × | Decrease of K1/2 for inhibition of Po ([2]; −80 mV vs −40 mV): ≈ 2 fold | Fraction of TrpM4b current insensitive to nucleotide ([5]; even millimolar [ATP]): ~20% | Effect on the i([DV]) dose response curve (in words) [6]: not altered

Nc1ncnc2c1ncn2[C@@H]1O[C@H](CO)[C@@H](O)[C@H]1O [Ado, adenosine]
Prevention of inhibition by concomitantly added ATP (in words) [2]: none | Inhibition of Po / effect on gating (in words) ([2]; 1 mM Ca2+ i, −40 mV): inhibited only at high concentrations

[Ca+2] [Ca^2+]
EC50 [7]: ~20 µM

[O]=[V]([O-])([O-])[O][V]1(=[O])[O][V]2(=[O])[O][V](=[O])([O][V](=[O])([O-])[O-])[O][V](=[O])([O]2)[O][V]2(=[O])[O][V](=[O])([O][V](=[O])([O-])[O-])[O][V](=[O])([O]1)[O]2 (stereo not drawn) [DV, decavanadate]
Increase of K1/2 for stimulation of Po caused by nucleotide ([2]; 1 mM ADP vs control): ~80 × | Increase of K1/2 for stimulation of Po caused by nucleotide ([2]; 1 mM AMP vs control): ~270 × | Increase of K1/2 for stimulation of Po caused by nucleotide ([2]; 1 mM ATP vs control): ~35 × | EC50 ([2]; read-out: K1/2 for stimulation of Po, 1 mM Ca2+ i, −40 mV, no nucleotides): 0.09 µM | Increase of single-channel (slope) conductance relative to control [6, 10]: 34 ± 2% and ~30% | Reversal potential [6, 10]: −1 ± 2 mV | Slope conductance [6, 10]: 42 ± 3 pS | Asymptotic conductance at negative potentials ([6]; 70 μM DV, NaCl pipette, NMDG-Cl bath, n = 3): 36 ± 0.5 pS | K1/2 for conductance relative to K1/2 for stimulation of gating ([6]; higher): ~20 fold | EC50 ([6]; read-out: K1/2 for stimulation of single-channel conductance, no nucleotides (control), −40 mV): 1.7 ± 0.3 µM | Time constant of decay in bath solution [8]: ~4 h

Nc1nc2c(ncn2[C@@H]2O[C@H](COP(=O)(O)OP(=O)(O)OP(=O)(O)O)[C@@H](O)[C@H]2O)c(=O)[nH]1 [GTP]
Inhibition of Po / effect on gating (in words) ([2]; 1 mM Ca2+ i, −40 mV): compatible with inhibition | Inhibition of TrpM4b (in words) [5]: poor inhibitors

Nc1ncnc2c1ncn2[C@@H]1O[C@H](COP(=O)(O)OP(=O)(O)OC[C@H]2O[C@@H]([n+]3cccc(C(=O)O)c3)[C@H](O)[C@@H]2O)[C@@H](O)[C@H]1OP(=O)(O)O [NAADP]
Inhibition of Po / effect on gating (in words) ([2]; 1 mM Ca2+ i, −40 mV): inhibited to a variable extent

NC(=O)C1=CN([C@@H]2O[C@H](COP(=O)(O)OP(=O)(O)OC[C@H]3O[C@@H](n4cnc5c(N)ncnc54)[C@H](O)[C@@H]3O)[C@@H](O)[C@H]2O)C=CC1 [NADH]
Inhibition of Po / effect on gating (in words) ([2]; 1 mM Ca2+ i, −40 mV): inhibited to a variable extent

NC(=O)C1=CN([C@@H]2O[C@H](COP(=O)(O)OP(=O)(O)OC[C@H]3O[C@@H](n4cnc5c(N)ncnc54)[C@H](OP(=O)(O)O)[C@@H]3O)[C@@H](O)[C@H]2O)C=CC1 [NADPH]
Inhibition of Po / effect on gating (in words) ([2]; 1 mM Ca2+ i, −40 mV): inhibited to a variable extent

NC(=O)c1ccc[n+]([C@@H]2O[C@H](COP(=O)([O-])OP(=O)(O)OC[C@H]3O[C@@H](n4cnc5c(N)ncnc54)[C@H](OP(=O)(O)O)[C@@H]3O)[C@@H](O)[C@H]2O)c1 [NADP^+]
Inhibition of Po / effect on gating (in words) ([2]; 1 mM Ca2+ i, −40 mV): inhibited to a variable extent

NC(=O)c1ccc[n+]([C@@H]2O[C@H](COP(=O)([O-])OP(=O)(O)OC[C@H]3O[C@@H](n4cnc5c(N)ncnc54)[C@H](O)[C@@H]3O)[C@@H](O)[C@H]2O)c1 [NAD^+]
Effect on TrpM2 (in words) [1]: activated | Inhibition of Po / effect on gating (in words) ([2]; 1 mM Ca2+ i, −40 mV): inhibited to a variable extent

O=P(O)(O)OC[C@H]1O[C@H](OP(=O)(O)OP(=O)(O)O)[C@H](O)[C@@H]1O [PRPP, phospho-ribosyl-PP]
Prevention of inhibition by concomitantly added ATP (in words) [2]: none | Inhibition of Po / effect on gating (in words) ([2]; 1 mM Ca2+ i, −40 mV): failed to inhibit channel activity

O=P(O)(O)O [Pi, Inorganic phosphate]
Prevention of inhibition by concomitantly added ATP (in words) [2]: none | Inhibition of Po / effect on gating (in words) ([2]; 1 mM Ca2+ i, −40 mV): had little effect

O=c1ccn([C@@H]2O[C@H](COP(=O)(O)OP(=O)(O)OP(=O)(O)O)[C@@H](O)[C@H]2O)c(=O)[nH]1 [UTP]
Inhibition of Po / effect on gating (in words) ([2]; 1 mM Ca2+ i, −40 mV): compatible with inhibition | Inhibition of TrpM4b (in words) [5]: poor inhibitors

N=c1c2ncn3c2ncn1[C@@H]1O[C@H](COP(=O)(O)OP(=O)(O)OC[C@H]2O[C@@H]3[C@H](O)[C@@H]2O)[C@@H](O)[C@H]1O [cADP-ribose]
Prevention of inhibition by concomitantly added ATP (in words) [2]: none | Inhibition of Po / effect on gating (in words) ([2]; 1 mM Ca2+ i, −40 mV): failed to inhibit channel activity

Nc1nc2c(ncn2[C@@H]2O[C@@H]3COP(=O)(O)O[C@H]3[C@H]2O)c(=O)[nH]1 [cGMP]
Prevention of inhibition by concomitantly added ATP (in words) [2]: none | Inhibition of Po / effect on gating (in words) ([2]; 1 mM Ca2+ i, −40 mV): failed to affect gating

[O]=[V]([O-])([O-])[O-] [orthovanadate]
Effect of vanadate solution on CA-NSC gating (in words) ([2]; 1-mM vanadate solution, 1 mM Ca2+ i): robust stimulation of channel gating to a Po close to unity | Increase in single-channel current size ([6]; 1-mM orthovanadate solution (untreated, contains trace DV)): ~30%

O=P(O)(O)OP(=O)(O)O [pyrophosphate]
Inhibition ([2]; 2 mM, n = 4): 92 ± 2%

O=C[C@H](O)[C@H](O)[C@H](O)COP(=O)(O)O [ribose-5P]
Prevention of inhibition by concomitantly added ATP (in words) [2]: none | Inhibition of Po / effect on gating (in words) ([2]; 1 mM Ca2+ i, −40 mV): failed to inhibit channel activity

phosphatidyl inositol 4,5-bisphosphate [PI(4,5)P2]
Inhibition of Po / effect on gating (in words) ([2]; 1 mM Ca2+ i, −40 mV): affected neither CA-NSC gating

Reference: publication PMC2234573 (The Journal of General Physiology, 2004)
